Experimental findings from ChEMBL document CHEMBL1132183 (J Med Chem, 1999) are described below.

For assay [1], the target named is T1, Adrenergic receptor alpha-2 (Rattus norvegicus, UniProt P22086+P19328+P22909).
T1 sequence (P22086 whole entry): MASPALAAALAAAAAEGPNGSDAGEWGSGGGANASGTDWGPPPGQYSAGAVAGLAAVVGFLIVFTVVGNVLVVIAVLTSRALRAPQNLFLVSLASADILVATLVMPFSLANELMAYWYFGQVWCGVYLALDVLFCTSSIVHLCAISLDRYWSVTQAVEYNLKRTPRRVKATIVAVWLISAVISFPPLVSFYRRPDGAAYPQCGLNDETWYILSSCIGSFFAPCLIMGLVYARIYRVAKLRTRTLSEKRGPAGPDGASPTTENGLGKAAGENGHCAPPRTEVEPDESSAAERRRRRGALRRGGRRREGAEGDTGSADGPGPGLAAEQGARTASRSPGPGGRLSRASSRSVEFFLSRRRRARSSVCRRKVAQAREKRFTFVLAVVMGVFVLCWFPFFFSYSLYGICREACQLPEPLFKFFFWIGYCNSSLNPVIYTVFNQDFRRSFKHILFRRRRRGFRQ
T1 sequence (P19328 whole entry): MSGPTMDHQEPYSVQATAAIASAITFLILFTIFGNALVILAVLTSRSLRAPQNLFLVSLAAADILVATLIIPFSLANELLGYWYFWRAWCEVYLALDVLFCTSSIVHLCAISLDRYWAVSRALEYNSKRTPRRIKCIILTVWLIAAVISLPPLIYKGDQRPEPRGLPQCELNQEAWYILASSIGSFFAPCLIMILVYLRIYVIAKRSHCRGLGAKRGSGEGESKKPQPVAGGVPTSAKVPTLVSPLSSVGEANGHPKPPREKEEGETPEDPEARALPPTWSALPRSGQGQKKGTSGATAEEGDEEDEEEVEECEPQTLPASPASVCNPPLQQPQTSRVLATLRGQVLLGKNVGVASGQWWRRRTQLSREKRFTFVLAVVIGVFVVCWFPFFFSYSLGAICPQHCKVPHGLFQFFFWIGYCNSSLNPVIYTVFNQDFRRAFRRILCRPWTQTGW
T1 sequence (P22909 whole entry): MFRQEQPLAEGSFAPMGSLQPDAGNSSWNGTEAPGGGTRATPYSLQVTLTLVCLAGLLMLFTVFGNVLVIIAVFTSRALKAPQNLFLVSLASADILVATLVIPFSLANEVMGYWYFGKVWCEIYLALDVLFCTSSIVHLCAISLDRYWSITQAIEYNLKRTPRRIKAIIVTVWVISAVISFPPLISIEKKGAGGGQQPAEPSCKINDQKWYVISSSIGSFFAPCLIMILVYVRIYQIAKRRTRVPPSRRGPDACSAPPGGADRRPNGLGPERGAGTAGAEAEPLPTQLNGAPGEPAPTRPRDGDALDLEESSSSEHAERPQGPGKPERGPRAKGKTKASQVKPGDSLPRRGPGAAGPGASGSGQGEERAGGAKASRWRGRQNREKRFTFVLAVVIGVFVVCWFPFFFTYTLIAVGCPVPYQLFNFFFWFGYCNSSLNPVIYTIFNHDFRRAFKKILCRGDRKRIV
Put plainly: Displacement of [3H]rauwolscine from rat brain Alpha-2 adrenergic receptor. Put shortly:
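Rat cerebral cortex membranes (male Sprague–Dawley) were washed in Tris-HCl pH 7.4 and resuspended with 10 μM pargiline and 0.1% ascorbic acid. They were incubated 30 min at 25 °C with 0.5–1.5 nM [3H]rauwolscine. Nonspecific binding was taken with 10 μM phentolamine. Filtration and scintillation counting followed, and Ki was obtained by Cheng–Prusoff.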
On the technique in general: In a radioligand displacement assay an active substance lowers the binding of a labelled ligand.

Assay [2] addresses T2, Alpha-1B adrenergic receptor (Homo sapiens, UniProt P35368).
T2 sequence (P35368 whole entry): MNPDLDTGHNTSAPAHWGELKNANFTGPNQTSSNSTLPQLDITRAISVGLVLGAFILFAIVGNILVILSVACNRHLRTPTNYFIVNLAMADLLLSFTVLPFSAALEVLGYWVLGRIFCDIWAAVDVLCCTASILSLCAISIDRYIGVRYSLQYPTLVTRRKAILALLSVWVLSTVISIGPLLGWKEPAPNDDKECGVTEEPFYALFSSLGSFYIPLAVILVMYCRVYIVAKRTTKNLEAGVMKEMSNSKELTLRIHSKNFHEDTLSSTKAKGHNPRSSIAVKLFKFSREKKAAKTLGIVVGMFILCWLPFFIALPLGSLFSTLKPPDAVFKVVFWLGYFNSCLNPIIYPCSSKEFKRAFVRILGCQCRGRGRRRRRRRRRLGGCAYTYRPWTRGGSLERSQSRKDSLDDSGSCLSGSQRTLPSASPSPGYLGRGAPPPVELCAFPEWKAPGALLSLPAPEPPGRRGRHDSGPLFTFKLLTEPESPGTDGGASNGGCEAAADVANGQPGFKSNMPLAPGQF
Put plainly: Displacement of [3H]prazosin from human cloned Alpha-1B adrenergic receptor. The method, boiled down: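 CHO cells stably transfected with each human α1 subtype; 30 μg membrane protein in 50 mM Tris-HCl pH 7.4 with 0.1–0.4 nM [3H]prazosin, 30 min at 25 °C. Competitors 1 pM–10 μM. Nonspecific binding defined with 10 μM phentolamine. Filtration, scintillation counting. Ki by Cheng–Prusoff; 2–3 experiments in triplicate.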

The next assay concerns the target D(2) dopamine receptor (Rattus norvegicus, UniProt P61169). Put plainly: Displacement of [3H]spiperone from rat brain Dopamine receptor D2. The method, boiled down:
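Striata from male Sprague–Dawley rats homogenized in Tris-HCl pH 7.4. Buffer held 10 μM pargiline, 0.1% ascorbic acid, 120 mM NaCl, 5 mM KCl, 2 mM CaCl2, 1 mM MgCl2. Incubated with 0.2–0.6 nM [3H]spiperone for 15 min at 37 °C. Nonspecific binding defined with 1 μM (+)-butaclamol. Filtration, scintillation counting. Ki by Cheng–Prusoff.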

For assay [3], the target named is Serotonin 2 (5-HT2) receptor (Rattus norvegicus, UniProt P30994+P08909+P14842). Put plainly: Displacement of [3H]ketanserin from rat brain 5-hydroxytryptamine 2 receptor. The method, boiled down: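 Rat cerebral cortex membranes (male Sprague–Dawley) in Tris-HCl pH 7.4 with 10 μM pargiline and 0.1% ascorbic acid were incubated 20 min at 37 °C with 0.7–1.3 nM [3H]ketanserin (5-HT2A). Nonspecific binding was defined by 2 μM ketanserin. Bound label was counted after filtration, and Ki was derived by Cheng–Prusoff.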

The target of assay [4] is T3, Alpha-1B adrenergic receptor (Rattus norvegicus) (UniProt P15823).
T3 sequence (whole entry): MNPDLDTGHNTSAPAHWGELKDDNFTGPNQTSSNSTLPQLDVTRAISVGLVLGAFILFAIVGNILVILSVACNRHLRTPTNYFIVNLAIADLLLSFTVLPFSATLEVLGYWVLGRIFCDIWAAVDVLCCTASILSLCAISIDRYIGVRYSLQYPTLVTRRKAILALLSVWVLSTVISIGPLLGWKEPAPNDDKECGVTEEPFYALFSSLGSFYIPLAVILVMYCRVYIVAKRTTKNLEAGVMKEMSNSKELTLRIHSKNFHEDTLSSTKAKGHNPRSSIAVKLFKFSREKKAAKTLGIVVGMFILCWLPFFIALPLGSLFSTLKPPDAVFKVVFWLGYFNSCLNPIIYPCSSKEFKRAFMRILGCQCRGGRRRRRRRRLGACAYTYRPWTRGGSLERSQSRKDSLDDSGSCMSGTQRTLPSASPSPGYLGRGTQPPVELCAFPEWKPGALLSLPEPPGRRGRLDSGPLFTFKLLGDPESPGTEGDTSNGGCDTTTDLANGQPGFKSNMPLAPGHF
Put plainly: Antagonism of Alpha-1B adrenergic receptor subtype (-)-phenylephrine-induced contraction of rat spleen. The class given is functional, tissue-based. The method, boiled down: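 Rat spleen, isometric cumulative (–)-phenylephrine curves at 30-min intervals; first discarded, second taken as control. Antagonist was equilibrated 30 min before the next curve.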

The target of assay [5] is T4, 5-hydroxytryptamine receptor 1A (Homo sapiens) (UniProt P08908).
T4 sequence (whole entry): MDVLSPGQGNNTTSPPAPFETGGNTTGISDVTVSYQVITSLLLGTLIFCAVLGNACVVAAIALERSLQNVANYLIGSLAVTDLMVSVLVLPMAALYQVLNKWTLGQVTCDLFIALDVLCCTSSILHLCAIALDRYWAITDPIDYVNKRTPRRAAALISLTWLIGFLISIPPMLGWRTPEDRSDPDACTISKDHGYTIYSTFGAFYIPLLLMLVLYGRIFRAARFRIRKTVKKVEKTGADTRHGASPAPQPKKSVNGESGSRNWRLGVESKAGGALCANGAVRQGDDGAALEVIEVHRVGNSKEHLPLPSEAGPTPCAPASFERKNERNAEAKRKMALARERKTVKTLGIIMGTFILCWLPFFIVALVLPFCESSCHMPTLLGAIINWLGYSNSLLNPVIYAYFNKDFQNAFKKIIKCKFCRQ
As to conditions: HeLa.

Assay [6] concerns the target T4, 5-hydroxytryptamine receptor 1A (Homo sapiens). As to conditions: HeLa. The source holds these as a separate data set.

Sequence of D(2) dopamine receptor (P61169 whole entry): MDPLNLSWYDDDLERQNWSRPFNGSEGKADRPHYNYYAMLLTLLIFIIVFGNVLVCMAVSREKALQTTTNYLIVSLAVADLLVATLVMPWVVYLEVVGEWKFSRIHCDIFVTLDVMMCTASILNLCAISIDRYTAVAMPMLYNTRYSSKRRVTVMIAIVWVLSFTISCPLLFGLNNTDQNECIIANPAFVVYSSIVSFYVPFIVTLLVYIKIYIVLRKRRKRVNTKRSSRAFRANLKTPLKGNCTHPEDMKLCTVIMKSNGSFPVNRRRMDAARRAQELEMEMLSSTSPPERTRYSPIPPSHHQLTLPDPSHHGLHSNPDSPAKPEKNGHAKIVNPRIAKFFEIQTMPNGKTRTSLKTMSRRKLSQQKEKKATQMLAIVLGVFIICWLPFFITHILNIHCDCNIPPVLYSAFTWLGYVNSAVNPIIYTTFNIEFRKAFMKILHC

For the compound `CCCN(CCC)C1CCc2cccc(O)c2C1` (stereo unspecified) [8-OH-DPAT], the “Log Ki” value in assay [1] is on record as -6.08; on D(2) dopamine receptor, under -6; in assay [3] it was under -6. Besides, in assay [2], the Ki – broadly, a dissociation constant, usually derived from enzyme kinetics or from competition with a known ligand – was over 1000 nM.

For the compound `COc1ccccc1N1CCN(CCN2C(=O)CC3(CCCC3)CC2=O)CC1` [BMY-7378], the “Log Ki” value in assay [1] is recorded as -5.93; in assay [3], -6.31. The pKb (as a rule, the negative decadic logarithm of the Kb, by convention in mol/L) in assay [4] was 7.55. This compound also had a Ki on D(2) dopamine receptor of 49 nM. This compound also showed a pD2 in assay [5] of 9.27.

`NCCc1c[nH]c2ccc(C(N)=O)cc12` yielded a pD2 in assay [6] of 8.45.

`NCCc1c[nH]c2ccc(O)cc12`: the pD2 in assay [6] came out at 7.3.
